# Test results from PubChem BioAssay AID822 (SRMLSC, 2007).
# The source made the active and inactive calls.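 Rule for the calls: active = half-maximal effective dose for blocking growth of human endothelial cells at most 100 µM; inactive = the rest.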
# Test: growth suppression of umbilical vein endothelial cells – cell-based, HUVEC, ATP luminescence, dose response (AID 822);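 note: cells exposed to compound for 72 h before the ATP read; 100% = median luminescence of untreated cell-only control wells on each plate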
# Conditions: HUVEC proliferation, viability ATP luminescence; at 20 µM (top of the series)
# Summary of the method: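 Assay system: HUVEC primary endothelial cells, low passage (≤12) | Doses: 0.039–20 µM, 0.2% DMSO | Incubation: 72 h compound exposure at 37 °C | Detection: CellTiter-Glo ATP luminescence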
row,SMILES,viability
1,COc1cc2c(C(=O)NCc3ccc4c(c3)OCO4)cn(CC(C)C)c(=O)c2cc1OC,82.3% (inactive)
2,O=C1CC(Sc2nnc(-c3ccccc3O)o2)C(=O)N1c1ccccc1 (stereo unspecified),93% (inactive)
3,COc1ccc2cc3cc(C(=O)NCCc4ccc(OC)c(OC)c4)oc3nc2c1,93.3% (inactive)
4,Oc1ccc2oc3c(c2c1/C=N/n1cnnc1)CCCC3,88.2% (inactive)
5,Cn1nnc(NC(=O)CSc2ccc(Cl)cc2)n1,103% (inactive)
6,Brc1cccc(-c2nnc3sc(CNC4CCCC4)cn23)c1,84% (inactive)
7,CN1C(=O)C(O)(CC(=O)c2cccc(-n3cccc3)c2)c2ccccc21 (stereo unspecified),84.7% (inactive)
8,CCOC(=O)CNC(=O)C(=O)c1c(O)[nH]c2ccccc12,96.7% (inactive)
9,COc1ccc2[nH]cc(C(=O)CN3CCN(C(=O)c4ccco4)CC3)c2c1,101% (inactive)
10,COc1ccc(-c2noc(-c3ccc(Br)o3)n2)cc1OC,99.7% (inactive)
11,COc1ccccc1NC(=O)C1C2C=CC(O2)C1C(=O)O (stereo unspecified),94.6% (inactive)
